Source: PubChem BioAssay
In the library only some 3% were active in any assay of this set; here they are far more common.
NSD2 inh: NSD2 histone methyltransferase inhibitors, primary screen, biochemical, AlphaScreen, single concentration, set 2; NSD2 peptide methylation, 120 min; inhibition, % at 12.5 µM; hit rate 0.54% among 310,000; AID 743445, 2014; in the data active = inhibition above about 50%
Casp6 inh: human caspase-6 inhibitors, primary screen, biochemical, VEID-R110 fluorescence, single point, set 2; hit rate 0.53% among 350,000; purified caspase-6, Z-VEID-R110 cleavage fluorescence; inhibition, % at 12.5 µM; P55212;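 active = mean inhibition across replicates at least about 35%, with every replicate also reaching that limit, limit read from the data; inconclusive = only one of the two criteria met; inactive = neither criterion met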;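 also: 0% = median of neutral control wells and 100% = no fluorescence left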
Target sequence (P55212 24-179 limits assumed): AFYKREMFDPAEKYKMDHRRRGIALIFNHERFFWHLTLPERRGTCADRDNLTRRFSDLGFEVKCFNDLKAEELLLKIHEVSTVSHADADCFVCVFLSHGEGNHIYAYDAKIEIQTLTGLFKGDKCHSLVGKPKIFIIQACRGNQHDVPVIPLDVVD
Target sequence (P55212 194-293 limits assumed): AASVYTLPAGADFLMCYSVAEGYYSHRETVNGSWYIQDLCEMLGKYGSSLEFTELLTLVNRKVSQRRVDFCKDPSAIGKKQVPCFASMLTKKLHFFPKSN
MITF act: activators of MITF-driven TRPM1 promoter reporter, primary screen, cell-based, SK-MEL-5, luciferase, single point | SK-MEL-5 TRPM1-promoter luciferase, 24 h; % of positive control, neutral wells = 0 | activation, % at 12.5 µM | hit rate 0.75% among 300,000;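 active = mean activation of at least 80% with every replicate also reaching 80%; inconclusive = mean reaches 80% but some replicate falls short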;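 also: 0% = neutral control wells and 100% = parthenolide positive control wells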
XiGFP reactiv: activators of inactive X chromosome reactivation, primary screen, imaging, XiGFP fibroblasts, GFP high-content imaging, set 2 | XiGFP mouse fibroblasts, % GFP-positive cells imaging, 3 d; cells co-treated with 5-aza-dC sensitizer; scaled so ellipticine positive control = 100% | activation, % at 7.58 µM | hit rate 0.055% among 360,000;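 active = mean normalized replicate activation at least 10% and every replicate at or above 10%; inconclusive = only one of the two criteria met; inactive = mean below 10% and not all replicates reach 10%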;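 also: 0% = median of on-plate neutral control wells and 100% = ellipticine 6 µM median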
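assay system = SV40-immortalized XiGFP fibroblast cells, line 68-5-11 | buffer or medium = DMEM plus 5-aza-dC sensitizer | doses = single-point pinned compound dosing | times = 3-day compound exposure, then 15 min fixation at room temperature | benchmarks = positive control ellipticine, 6 µM final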
esBAF inh: Bmi1 luciferase reporter increase in mESCs, primary screen, esBAF inhibitor project, mouse ES cells, Bmi1 luciferase knock-in, single point; 24 h; 100% = twice the neutral-well signal; hit rate 2% among 350,000; reporter increase, % at 12.5 µM; in the data active = activation above about 40%; inconclusive = no clear call, values can overlap the other calls;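 also: 0% = median of the plate's neutral control wells and 100% = double that signal; a rise in the Bmi1 reporter signal indicates esBAF inhibition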
Wnt act: Wnt/beta-catenin pathway activators, primary screen, cell-based, plate reader, single point; AID 743398, 2014; Wnt/beta-catenin reporter cell assay, activator; activation, % at 9.35 µM; hit rate 1.2% among 300,000; in the data active = activation above about 30%, passing the limit was not always enough; inconclusive = no clear call, values can overlap the other calls;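 also: 0% = neutral control wells and 100% = positive control wells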
The depositor's hits bear a star; ? = inconclusive; / = no result given.

SMILES	NSD2 inh	Casp6 inh	MITF act	XiGFP reactiv	esBAF inh	Wnt act
C[C@@H]1CN([C@@H](C)CO)C(=O)c2cccc(N(C)C)c2O[C@H]1CN(C)C(=O)Nc1ccc2c(c1)OCO2	/	2	/	0	-3	/
O=C(O)c1cccnc1SCc1cn2cc(Cl)ccc2n1	3	2	5	/	-2	4
Cc1cc(NCc2ccccc2)cc(=O)n1Cc1ccccc1	-11	/	/	/	/	/
COCC#Cc1cnc2c(c1)C(=O)N([C@H](C)CO)C[C@H](C)[C@H](CN(C)C(=O)C1CCCCC1)O2	/	-2	/	0	-2	/
CCOc1ccc(OCc2ccc(C(=O)OCc3ccccn3)o2)cc1	/	/	5	/	/	33*
CC(=O)c1cccc(NC(=S)NC(=O)c2ccc(C)cc2Cl)c1	-1	0	29	0	60*	/
Cc1ccc(C(=O)Nc2nnc(-c3ccco3)o2)cc1	-2	0	20	0	/	7
COCC#Cc1ccc([C@H]2[C@H]3CN(C(=O)Nc4cc(F)ccc4F)CC(=O)N3[C@H]2CO)cc1	/	/	/	0	/	/
O=C(O)c1ccc(NC(=O)C2CCN(S(=O)(=O)c3ccc4c(c3)OCCO4)CC2)cc1	2	4	/	0	-2	-6
C[C@@H]1CCCCO[C@@H](CN(C)C(=O)Nc2ccccc2)[C@H](C)CN([C@@H](C)CO)C(=O)c2cc(NS(=O)(=O)c3ccc(Cl)cc3)ccc2O1	/	4	/	0	11	/
CC(=O)N1CC2(C1)[C@@H](c1ccc(-c3ccccc3C)cc1)[C@H](CO)N2C(C)=O	/	/	/	0	/	/
CN(C)CC(=O)N[C@@H]1CC[C@@H](CCNS(=O)(=O)c2ccccc2)O[C@H]1CO	/	-6	/	0	1	/
O=C(Nc1nnc(Cc2ccccc2)s1)c1ccco1	1	3	49	/	46*	25
O=C(c1ccc(Cl)cc1)c1cnc(Nc2ccccc2Cl)s1	0	/	99*	/	57*	/
Cc1ccc(S(=O)(=O)N(C)C[C@H]2Oc3ccc(NC(=O)CCCCCC(=O)Nc4ccccc4N)cc3CC(=O)N([C@@H](C)CO)C[C@@H]2C)cc1	/	0	/	0	2	/
O=C(Nc1ccc(Cl)cn1)c1ccccc1F	0	/	30	/	/	39*
Cc1cccc(Cc2cnc(NC(=O)c3ccc(C)o3)s2)c1	1	/	88*	/	/	51*
COc1ccc(C(=O)O/N=C(\N)c2cccc(C)c2)cc1OC	-1	1	65	0	69*	21
C/C=C/c1ccc([C@@H]2[C@H](CO)N(CC3CC3)C23CN(S(=O)(=O)CC)C3)cc1	/	-1	/	0	/	/
COCC(=O)Nc1ccccc1C(=O)Nc1ccc(OC)cc1	-2	/	48	/	26	36*
O=C(CCS(=O)(=O)Cc1ccccc1)Nc1ncc([N+](=O)[O-])s1	-2	-3	45	0	42*	19
COc1ccc(C#Cc2ccc3c(c2)[C@]2(C(=O)N3)[C@H](c3ccc(O)cc3)N3[C@H](c4ccccc4)[C@H](c4ccccc4)OC(=O)[C@H]3[C@@H]2C(=O)N2CCCCCCC2)cc1	/	2	/	/	/	/
Fc1ccc2cnc(C3=CCCCC3)cc2c1	/	0	103*	0	?	33*
O=[N+]([O-])c1cccnc1NCCNc1ncc(C(F)(F)F)cc1Cl	0	/	101*	/	48*	/
CN(Cc1ccsc1)C(=O)CCc1nnc(Cc2c[nH]c3ccccc23)o1	-1	2	-6	0	/	-1
SMILES	NSD2 inh	Casp6 inh	MITF act	XiGFP reactiv	esBAF inh	Wnt act
CCCCOC(=O)N/N=C/C=C/c1ccccc1	8	0	33	0	51*	-1
CC1CCN(c2nc3ccc(C(=O)NCCCN4CCCCC4)cc3s2)CC1	/	-28	-53	0	62*	5
Cc1ccc(CSc2nnc(-c3cccnc3)o2)cc1	-7	/	/	/	8	/
COc1ccc(OCc2cc(C(=O)NCC3CCOCC3)no2)c(Cl)c1	1	4	31	0	55*	14
Cc1cc(C)c2oc(-c3cccc(N)c3)nc2c1	-3	0	/	0	55*	14
Cc1cc2ncc(-c3ccc(Cl)cc3)cn2n1	/	-1	91*	0	?	17
CC(C)C(O)C1CCN(Cc2nc(-c3cccs3)no2)CC1 (centres undefined)	-2	4	50	0	58*	8
CN(C)S(=O)(=O)Oc1cccc(C(=O)Nc2cccc(Cl)c2)c1	2	/	/	/	44*	31*
CC(C)OC(=O)N(C)C[C@H]1OCc2ccccc2-c2c(n(C)c3ccccc23)C(=O)N([C@H](C)CO)C[C@@H]1C	/	2	/	0	-7	/
COc1ccc2c3c(n(C)c2c1)[C@@H](CO)N(C(=O)NC1CCCC1)CC31CN(C)C1	/	/	/	0	/	/
CCOc1ccc2c(c1)sc(=NC(=O)C1CC1)n2C	-2	2	6	/	60*	-1
Cc1ccc(OCc2nc(-c3cccnc3)no2)cc1C	2	1	61	0	37*	0
CN(C)C(=O)c1cccc(-c2cccc(-c3nc(C(=O)N4CCOCC4)cc4c3[C@@H](CCO)N([S@](=O)C(C)(C)C)C4)c2)c1	/	1	/	0	1	/
CCC(C)C(=O)Nc1nc2ccc(OC)cc2s1 (centres undefined)	1	0	/	0	/	43*
Cc1cccc(OCC(=O)OCC(=O)Nc2sccc2C(N)=O)c1	1	1	-5	1	3	2
O=C(C[C@@H]1CC[C@H](NC(=O)C2CCOCC2)[C@H](CO)O1)NCc1ccncc1	/	0	/	0	/	/
COc1ccc(-c2nnc3c4ccccc4c(C)nn23)cc1	0	/	18	/	72*	47*
Cc1cc([N+](=O)[O-])ccc1NC(=O)/C=C/c1cccs1	1	/	70	0	/	35*
O=C(Nc1nc2ccccc2[nH]1)c1cccs1	1	-1	62	0	-6	46*
CC(=O)N(C)C[C@H]1Oc2c(N)cccc2C(=O)N(C)C[C@@H]1C	/	/	/	0	/	/
c1ccc(-c2noc(C34CC5CC(CC(C5)C3)C4)n2)nc1	-2	/	44	/	53*	/
O=C1CC(N(O)c2ccccc2)C(=O)N1c1ccc(Cl)c(Cl)c1 (centres undefined)	2	4	/	0	/	-1
COc1ccc2c3c(n(C)c2c1)[C@@H](CO)N(C(=O)c1cnccn1)CC31CCN(C)CC1	/	/	/	0	/	/
CCCCSC(=O)Nc1ccccc1	-3	/	9	/	50*	5
